Source: PubChem BioAssay
Hits are enriched below; roughly 4.2% of the tested compounds scored in any of these assays.
CTSL1 counter: Fasciola hepatica cathepsin L1 inhibitors, primary screen, counter-screen for PFM18AAP inhibitor project, biochemical, QFRET, fluorogenic peptide substrate; recombinant F. hepatica cathepsin L1, Z-Leu-Arg-MCA fluorescence; inhibition, % at 5.96 µM; 300,000 compounds, 0.49% hits; AID 1906, 2009;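 active means inhibition above the mean of all tested compounds plus 3 SD, set per screening campaign, cut at about 17% in these data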;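 further: 0% = plate median of test compound wells and 100% = 1 µM Z-Phe-Ala-diazomethylketone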
HDAC3 inhib: HDAC3 deacetylase inhibitors, primary screen, biochemical, fluorescence, cell-free homogeneous; Histone deacetylase 3 (Homo sapiens), O15379; recombinant HDAC3, fluorogenic peptide/trypsin coupled; inhibition, % at 8.3 µM; 320,000 compounds, 0.15% hits; in the data active means inhibition above about 26%, passing the limit was not always enough
Target sequence (O15379 whole entry, looked up): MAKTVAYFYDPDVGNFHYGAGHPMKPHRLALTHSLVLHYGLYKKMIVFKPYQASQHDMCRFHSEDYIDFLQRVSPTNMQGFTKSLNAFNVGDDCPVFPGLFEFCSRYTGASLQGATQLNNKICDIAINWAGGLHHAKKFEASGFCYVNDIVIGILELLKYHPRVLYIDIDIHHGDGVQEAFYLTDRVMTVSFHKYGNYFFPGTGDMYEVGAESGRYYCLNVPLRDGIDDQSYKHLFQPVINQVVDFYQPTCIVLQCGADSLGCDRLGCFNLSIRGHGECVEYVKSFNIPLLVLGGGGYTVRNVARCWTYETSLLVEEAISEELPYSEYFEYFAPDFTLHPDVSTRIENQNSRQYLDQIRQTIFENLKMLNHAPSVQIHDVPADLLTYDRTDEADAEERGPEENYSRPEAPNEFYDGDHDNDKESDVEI
AHR activator: AHR activators, primary screen, cell-based, luminescence, luciferase reporter, human; Aryl hydrocarbon receptor (Homo sapiens), P35869; AHR-responsive luciferase reporter cells; activation, % at 5 µM; 320,000 compounds, 2.5% hits; AID 2796, 2010; in the data active means activation above about 47%;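 further: 0% = vehicle wells and 100% = reference agonist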
M18AAP inhibitor: PfM18AAP inhibitors, malaria aminopeptidase, primary screen, biochemical, QFRET, recombinant enzyme; M18 aspartyl aminopeptidase (Plasmodium falciparum 3D7); H-Glu-NHMec fluorogenic cleavage; inhibition, % at 7.35 µM; 290,000 compounds, 1.2% hits;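 active means inhibition above the campaign mean inhibition over all tested compounds plus 3 SD, cut at about 28% in these data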;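 further: 0% = plate median of test compound wells and 100% = 2 mM ZnCl2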
SENP1 FRET inh: human SENP1 catalytic domain inhibitors, primary screen, biochemical, FRET, uHTS; recombinant SENP1 catalytic domain, CyPet-SUMO1-YPet FRET cleavage; inhibition, % at 10 µM; 360,000 compounds, 0.21% hits; Sentrin-specific protease 1 (Homo sapiens), Q9P0U3; AID 624204, 2012;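 active means inhibition at least 30% at 10 µM, raw YFP signal under a set limit, fluorescence ratio 0.5 to 1.5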;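 further: 0% = enzyme with DMSO and 100% = no enzyme wells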
Target sequence (Q9P0U3 419-644 limits assumed): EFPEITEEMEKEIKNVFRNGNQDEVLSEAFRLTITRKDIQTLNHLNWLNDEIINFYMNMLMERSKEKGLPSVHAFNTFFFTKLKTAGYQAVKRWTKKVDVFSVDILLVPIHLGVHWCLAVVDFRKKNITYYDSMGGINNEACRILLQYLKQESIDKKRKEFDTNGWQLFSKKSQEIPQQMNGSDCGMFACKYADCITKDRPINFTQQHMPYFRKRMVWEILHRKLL
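Material – human SENP1 catalytic domain · Input – SENP1 enzyme, 20 pM final · Compound dosing – single concentration of 10 µM compound, 0.5% DMSO final · Timing – enzyme reaction for 50 min at room temperature, dark · Measured by – FRET fluorescence in CFP and YFP emission channels · Control set – no-enzyme wells low, DMSO-plus-enzyme wells high control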
GAA850 FXN act: FXN promoter activators, primary screen, cell-based, luciferase luminescence, HEK293 lucGAA850; HEK293 lucGAA850 FXN promoter luciferase reporter, 24 h; percent of 10 µM SAHA response; AID 540364, 2011; 360,000 compounds, 0.56% hits; activation, % at 6 µM;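 active means activation above the average of all compounds screened plus 3 SD, cutoff fixed separately per campaign, cut at about 7.5% in these data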;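 further: 0% = DMSO wells and 100% = 10 µM SAHA wells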
Active calls of the source: *; . = no result shown.

SMILES | CTSL1 counter | HDAC3 inhib | AHR activator | M18AAP inhibitor | SENP1 FRET inh | GAA850 FXN act
O=S(=O)(O)c1cccc(N=Nc2c(O)ccc3ccccc23)c1 | 1 | 12 | 4 | -10 | 13 | 1
COC(=O)N/N=C/c1cn(Cc2ccc(Cl)cc2Cl)c2ccccc12 | 3 | -3 | 71* | -2 | 1 | -1
N/C(=N\OC(=O)c1ccc(Br)o1)c1cccnc1 | -4 | . | 53* | 5 | 1 | 3
Cn1/c(=N/N=C/c2ccc([N+](=O)[O-])cc2)sc2ccccc21 | . | . | . | 2 | . | .
COc1cc(/C=C/C(=O)O)cc(S(=O)(=O)Nc2ccccc2Oc2ccccc2)c1OC | 21* | 6 | 1 | 0 | 2 | 2
CCOc1ccc(NC(=S)Nc2ccc3nsnc3c2)cc1 | 110* | 11 | 51* | 14 | -26 | 2
COCCNC(=O)C(c1ccc(C)cc1)N(Cc1ccco1)C(=O)CCC(=O)Nc1ccccn1 (stereo unspecified) | 0 | -4 | -1 | -6 | 0 | -2
Cc1c(Br)c(C(=O)NCc2cc3cc(Cl)ccc3[nH]2)nn1C | -3 | 0 | 12 | -2 | -3 | 1
Cc1[nH]n(-c2ccccc2)c(=O)c1N=Nc1nccs1 | 6 | 0 | 86* | -2 | 2 | 1
CC(C)n1nnnc1SCC(=O)NCc1ccc2c(c1)OCO2 | -1 | -4 | 0 | 4 | 0 | 1
CC(C)C[C@H](NC(=O)c1nc[nH]c1C(=O)NC1CCN(C(=O)OC(C)(C)C)CC1)C(=O)OC(C)(C)C | 5 | 22 | 2 | 4 | 1 | -1
CCO[C@@H]1OC(C(=O)O)=C[C@H](c2ccccc2)[C@H]1CCCO | -5 | -1 | 0 | . | 3 | 2
COc1cccc(C(=O)N2CCC2(C)C(=O)NC(C)C)c1 (stereo unspecified) | . | . | . | . | 0 | 0
CCN(CC(=O)Nc1ccc(Br)cc1)C(=O)c1nc2nc(C)cc(C)n2n1 | . | 0 | 0 | . | 1 | -1
CCn1c2ccccc2c2nnc(SCc3ccccc3)nc21 | 2 | 5 | 63* | -4 | -2 | 5
c1cncc(-c2nc3c(ccc4ccccc43)[nH]2)c1 | 2 | . | 127* | -1 | -12 | 3
CC(C)C(C)N(Cc1cccc(C(=O)O)c1)C(=O)c1ccc2ccccc2n1 (stereo unspecified) | -1 | -10 | -1 | . | 0 | 2
Cc1cc(C)c2nc(C(F)(F)F)c(C#N)c(N)c2c1 | 8 | -4 | 12 | -3 | -3 | -2
O=C(OCN1C(=O)c2ccccc2C1=O)c1ccc(Cl)nc1 | -18 | 0 | -1 | -6 | 0 | -1
O=c1oc2ccccc2n1CCn1c2ccccc2c2nc3ccccc3nc21 | 3 | -10 | 22 | 0 | -27 | -3
O=C(Nc1cccc(F)c1)c1ccc2c(c1)OCO2 | -1 | -3 | 56* | 2 | 1 | 5
Cc1cc(C)c(S(=O)(=O)n2c([N+](=O)[O-])cnc2C)c(C)c1 | -5 | 6 | 1 | 5 | 3 | 2
CCN(CC)C(=O)CSc1nnc([C@@H](N)Cc2ccccc2)o1 | 44* | -12 | 1 | . | 2 | -1
OC[C@@H]1CN(CCN2CCOCC2)C[C@H](n2cnc3c(NC4CCC4)ncnc32)O1 | . | . | . | . | 0 | 0
N#CC1(NC(=O)COC(=O)c2cc([N+](=O)[O-])ccc2N2CCCC2)CCCCC1 | 18* | -7 | 7 | . | -4 | 2
SMILES | CTSL1 counter | HDAC3 inhib | AHR activator | M18AAP inhibitor | SENP1 FRET inh | GAA850 FXN act
C[C@@H]1CN([C@H](C)CO)C(=O)CCCn2nncc2CO[C@@H]1CN(C)C(=O)NC1CCCCC1 | . | . | . | . | 0 | 2
O=C(N/N=C\c1ccc(Cl)cc1Cl)c1sccc1-n1cccc1 | 0 | 6 | 19 | -5 | 1 | 2
O=C1/C(=C/c2ccc(O)c([N+](=O)[O-])c2)SC(=S)N1Cc1ccccc1 | 2 | 1 | 5 | 5 | 38* | 1
CCOC(=O)c1cnc2nc(NCc3ccc(OC)c(OC)c3)[nH]n2c1=O | 20* | -1 | 1 | 9 | 1 | 0
COCCn1c(C)cc(/C=C2/SC(=O)N(C(C)C(=O)OC)C2=O)c1C (stereo unspecified) | -4 | -3 | -1 | 3 | -53 | 2
CN=c1scc(-c2ccccc2F)n1/N=C(\C)c1cccnc1 | -1 | -1 | 78* | 3 | -2 | 5
CC1(C(=O)NCc2cccs2)Cc2c(-c3ccc(C(N)=O)cc3)ccnc2O1 (stereo unspecified) | . | . | . | . | 1 | -3
O=C(CCS(=O)(=O)c1ccc(Cl)cc1)Nc1ccccc1Br | 0 | -1 | 4 | -4 | 2 | -1
O=S(=O)(Nc1nc2ccccc2nc1N1CCc2ccccc2C1)c1ccc(Br)cc1 | 0 | -37 | 24 | -1 | -79 | -1
COc1cc(NC(=O)C2CCCO2)c(OC)cc1NC(=O)c1ccccc1 (stereo unspecified) | -1 | 2 | 78* | 4 | -1 | -1
O=C(N[C@H](CO)Cc1ccccc1)[C@H]1O[C@@H](n2ccc(=O)[nH]c2=O)[C@H](O)[C@@H]1O | . | . | . | . | 0 | .
COc1ccc(C#Cc2c(-c3ccsc3)oc3ccc(N4CCOCC4)cc23)cc1 | 1 | 2 | 70* | . | -13 | 1
Cc1ccc(-n2nc(CC#N)c(C#N)c2N)cc1Cl | 8 | 6 | 68* | -8 | -6 | 3
COc1ccc(/C=N/n2cnc3c([nH]c4ccccc43)c2=O)cc1COc1ccccn1 | 26* | 10 | 9 | -4 | . | .
Cn1c(=O)n(/N=C/c2ccccc2)c2ccccc21 | 1 | 10 | 62* | -6 | 3 | 1
COc1ccccc1CC(=O)Nc1cccc2ccccc12 | 1 | -5 | -1 | -3 | 1 | -1
Cc1nc(SCc2nc3ccccc3[nH]2)c2oc3cc([N+](=O)[O-])ccc3c2n1 | . | 11 | 26 | . | -12 | 0
COc1ccc2c(c1)sc1nc(-c3ccccc3)cn12 | 2 | -5 | 57* | 0 | 2 | -9
CCOC(=O)C1(C)NC(c2cc(OC)c(OC)c(OC)c2)C2C(=O)N(CC)C(=O)C21 (stereo unspecified) | -2 | 7 | 71* | -7 | 1 | 0
Cc1ccc(S(=O)(=O)Nc2ccc(Nc3nccn4c(-c5ccc6ccccc6c5)cnc34)cc2)cc1 | . | . | . | . | -33 | 1
CC(C)(C)c1ccc(C(O)c2ncc(-c3ccccc3F)[nH]2)cc1 (stereo unspecified) | . | . | . | . | 2 | 0
O=C(N/N=C/c1cc(Br)ccc1O)c1ccncc1 | 0 | 5 | 27 | -6 | -31 | -7
CC(C)(C)Nc1nc(SCc2ccccc2)nc(N2CCOCC2)n1 | 19* | 7 | 2 | -10 | -1 | 5
COc1cc(CNCc2c[nH]c3ccccc23)cc(OC)c1 | -2 | -7 | 4 | 6 | 0 | -2
